Experimental data taken from ChEMBL document CHEMBL2029337, “Synthesis and antimicrobial activities of structurally novel S,S'-bis(heterosubstituted) disulfides” (Bioorg Med Chem Lett, 2012).
Converted amounts (≈) assume the structure as drawn. The source made the active and inactive calls. The rule behind the calls is not given here.

Legend:
[1] = test system: Staphylococcus aureus; assay: Antibacterial activity against methicillin-susceptible Staphylococcus aureus ATCC 25923 […] by agar dilution method; format: functional
[2] = test system: Escherichia coli; assay: Antibacterial activity against Escherichia coli K-12 […] by agar dilution method; format: functional, organism-based
[3] = Antibacterial activity against Francisella tularensis subspecies holarctica LVS after 48 hrs by broth dilution method; format: functional, Francisella tularensis subsp. holarctica LVS
[4] = test system: Staphylococcus aureus; assay: Antibacterial activity against methicillin-resistant Staphylococcus aureus ATCC 43300 […] by agar dilution method; format: functional
[5] = test system: Bartonella sp.; assay: Antibacterial activity against Bartonella ssp. […] by agar dilution method; format: functional
[6] = test system: Staphylococcus aureus; assay: Antibacterial activity against methicillin-resistant Staphylococcus aureus ATCC 43300 assessed as growth inhibition at 10 ug after 24 hrs by agar-diffusion assay in presence of iPrSSiPr; format: functional, organism-based
Summary of the method: (§1)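 Kirby-Bauer well diffusion on an MRSA lawn (0.5 McFarland suspension swabbed onto tryptic soy agar). Four test agents sat in wells equidistant from a centre well holding 1 mg of additive in DMSO; a DMSO-only centre well served as vehicle control. After overnight incubation at 37 °C, the inhibition zones were examined for size or shape change.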

[7] = test system: Staphylococcus aureus; assay: Antibacterial activity against methicillin-resistant Staphylococcus aureus ATCC 43300 assessed as growth inhibition at 10 ug after 24 hrs by agar-diffusion assay in presence of lysine; format: functional, organism-based; summary of the method: as §1
[8] = test system: Staphylococcus aureus; assay: Antibacterial activity against methicillin-resistant Staphylococcus aureus ATCC 43300 assessed as growth inhibition at 10 ug after 24 hrs by agar-diffusion assay in presence of valine; format: functional, organism-based; summary of the method: as §1
[9] = test system: Staphylococcus aureus; assay: Antibacterial activity against methicillin-resistant Staphylococcus aureus ATCC 43300 assessed as growth inhibition at 10 ug after 24 hrs by agar-diffusion assay in presence of PPh3; format: functional, organism-based; summary of the method: as §1
[10] = test system: Staphylococcus aureus; assay: Antibacterial activity against methicillin-resistant Staphylococcus aureus ATCC 43300 assessed as growth inhibition at 10 ug after 24 hrs by agar-diffusion assay in presence of CoA; format: functional, organism-based; summary of the method: as §1
[11] = test system: Staphylococcus aureus; assay: Antibacterial activity against methicillin-resistant Staphylococcus aureus ATCC 43300 assessed as growth inhibition at 10 ug after 24 hrs by agar-diffusion assay in presence of cystine; format: functional, organism-based
[12] = test system: Staphylococcus aureus; assay: Antibacterial activity against methicillin-resistant Staphylococcus aureus ATCC 43300 assessed as growth inhibition at 10 ug after 24 hrs by agar-diffusion assay in presence of GSH; format: functional, organism-based; summary of the method: as §1
[13] = test system: Staphylococcus aureus; assay: Antibacterial activity against methicillin-resistant Staphylococcus aureus ATCC 43300 assessed as growth inhibition at 10 ug after 24 hrs by agar-diffusion assay in presence of glycine; format: functional, organism-based; summary of the method: as §1

CC(C)NSSNC(C)C
MIC [1]: 32 µg/mL (≈ 177 µM) | Activity [2]: inactive | MIC [3]: 2 µg/mL (≈ 11.1 µM) | MIC [4]: 32 µg/mL (≈ 177 µM) | Activity [5]: inactive

CCC(C)SSSSC(C)CC (centres undefined)
MIC [1]: 32 µg/mL (≈ 132 µM) | Activity [2]: inactive | MIC [3]: 16 µg/mL (≈ 66 µM) | MIC [4]: 64 µg/mL (≈ 264 µM) | Activity [5]: inactive

CC[C@@H](C)OSSO[C@H](C)CC
MIC [1]: 16 µg/mL (≈ 76.1 µM) | Activity [2]: inactive | MIC [3]: 16 µg/mL (≈ 76.1 µM) | MIC [4]: 32 µg/mL (≈ 152 µM) | Activity [5]: inactive

CCCCSSSSCCCC
MIC [1]: 64 µg/mL (≈ 264 µM) | Activity [2]: inactive | MIC [3]: 4 µg/mL (≈ 16.5 µM) | MIC [4]: 32 µg/mL (≈ 132 µM) | Activity [5]: inactive

CC[C@H](C)OSSO[C@@H](C)CC
MIC [1]: 16 µg/mL (≈ 76.1 µM) | Activity [2]: inactive | MIC [3]: 16 µg/mL (≈ 76.1 µM) | MIC [4]: 32 µg/mL (≈ 152 µM) | Activity [5]: inactive

CC1(C)S[C@@H]2[C@H](NC(=O)Cc3ccccc3)C(=O)N2[C@H]1C(=O)O [PENICILLIN G]
MIC [1]: 0.25 µg/mL (≈ 0.748 µM) | growth inhibition (GI) [6]: Active | growth inhibition (GI) [7]: Active | growth inhibition (GI) [8]: Active | growth inhibition (GI) [9]: Active | growth inhibition (GI) [10]: Active | growth inhibition (GI) [11]: Active | growth inhibition (GI) [12]: Active | MIC [4]: 64 µg/mL (≈ 191 µM) | growth inhibition (GI) [13]: Active

CC(C)SSc1ccc([N+](=O)[O-])cc1
growth inhibition (GI) [6]: Active | growth inhibition (GI) [7]: Active | growth inhibition (GI) [8]: Active | growth inhibition (GI) [9]: Active | growth inhibition (GI) [10]: inactive | growth inhibition (GI) [11]: inactive | growth inhibition (GI) [12]: inactive | growth inhibition (GI) [13]: Active

c1ccc(SSSSc2ccccc2)cc1
MIC [1]: 8 µg/mL (≈ 28.3 µM) | Activity [2]: inactive | MIC [3]: 2 µg/mL (≈ 7.08 µM) | MIC [4]: 8 µg/mL (≈ 28.3 µM) | Activity [5]: inactive

CC1CCC(C(C)C)C(OSSOC2CC(C)CCC2C(C)C)C1 (racemic)
MIC [1]: 8 µg/mL (≈ 21.4 µM) | Activity [2]: inactive | MIC [3]: 4 µg/mL (≈ 10.7 µM) | MIC [4]: 16 µg/mL (≈ 42.7 µM) | Activity [5]: inactive

CC(C)N(SSN(C(C)C)C(C)C)C(C)C
MIC [1]: 2 µg/mL (≈ 7.56 µM) | Activity [2]: inactive | MIC [3]: 32 µg/mL (≈ 121 µM) | MIC [4]: 1 µg/mL (≈ 3.78 µM) | Activity [5]: inactive

c1ccc(NSSNc2ccccc2)cc1
MIC [1]: 4 µg/mL (≈ 16.1 µM) | Activity [2]: inactive | MIC [3]: 0.5 µg/mL (≈ 2.01 µM) | MIC [4]: 4 µg/mL (≈ 16.1 µM) | Activity [5]: inactive

C=CCN(CC=C)SSN(CC=C)CC=C
MIC [1]: 1 µg/mL (≈ 3.9 µM) | Activity [2]: inactive | MIC [3]: 16 µg/mL (≈ 62.4 µM) | MIC [4]: 0.5 µg/mL (≈ 1.95 µM) | Activity [5]: inactive

CCCNSSNCCC
MIC [1]: 8 µg/mL (≈ 44.4 µM) | Activity [2]: inactive | MIC [3]: 16 µg/mL (≈ 88.7 µM) | MIC [4]: 4 µg/mL (≈ 22.2 µM) | Activity [5]: inactive

CN(C)SSN(C)C
MIC [1]: 0.25 µg/mL (≈ 1.64 µM) | Activity [2]: inactive | MIC [3]: 8 µg/mL (≈ 52.5 µM) | MIC [4]: 0.5 µg/mL (≈ 3.28 µM) | Activity [5]: inactive

CCN(CC)SSN(CC)CC
MIC [1]: 2 µg/mL (≈ 9.6 µM) | Activity [2]: inactive | MIC [3]: 16 µg/mL (≈ 76.8 µM) | MIC [4]: 2 µg/mL (≈ 9.6 µM) | Activity [5]: inactive

CCC(C)OSSOC(C)CC (centres undefined)
MIC [1]: 16 µg/mL (≈ 76.1 µM) | Activity [2]: inactive | MIC [3]: 16 µg/mL (≈ 76.1 µM) | MIC [4]: 8 µg/mL (≈ 38 µM) | Activity [5]: inactive

CCCCNSSNCCCC
MIC [1]: 8 µg/mL (≈ 38.4 µM) | Activity [2]: inactive | MIC [3]: 4 µg/mL (≈ 19.2 µM) | MIC [4]: 32 µg/mL (≈ 154 µM) | Activity [5]: inactive

CC(COSSOCC(C)c1ccccc1)c1ccccc1 (racemic)
MIC [1]: 16 µg/mL (≈ 47.8 µM) | Activity [2]: inactive | MIC [3]: 8 µg/mL (≈ 23.9 µM) | MIC [4]: 16 µg/mL (≈ 47.8 µM) | Activity [5]: inactive

CCCSSSSCCC
MIC [1]: 32 µg/mL (≈ 149 µM) | Activity [2]: inactive | MIC [3]: 1 µg/mL (≈ 4.66 µM) | MIC [4]: 32 µg/mL (≈ 149 µM) | Activity [5]: inactive

C[C@@H](c1ccccc1)N(Cc1ccccc1)SSN(Cc1ccccc1)[C@@H](C)c1ccccc1
MIC [1]: 16 µg/mL (≈ 33 µM) | Activity [2]: inactive | MIC [3]: 16 µg/mL (≈ 33 µM) | MIC [4]: 64 µg/mL (≈ 132 µM) | Activity [5]: inactive

CC(C)SSSSC(C)C
MIC [1]: 32 µg/mL (≈ 149 µM) | Activity [2]: inactive | MIC [3]: 8 µg/mL (≈ 37.3 µM) | MIC [4]: 32 µg/mL (≈ 149 µM) | Activity [5]: inactive

CCC(C)NSSNC(C)CC (centres undefined)
MIC [1]: 16 µg/mL (≈ 76.8 µM) | Activity [2]: inactive | MIC [3]: 8 µg/mL (≈ 38.4 µM) | MIC [4]: 16 µg/mL (≈ 76.8 µM) | Activity [5]: inactive

CC(C)[C@H]1CC[C@H](C)C[C@@H]1OSSO[C@H]1C[C@@H](C)CC[C@@H]1C(C)C
MIC [1]: 8 µg/mL (≈ 21.4 µM) | Activity [2]: inactive | MIC [3]: 4 µg/mL (≈ 10.7 µM) | MIC [4]: 8 µg/mL (≈ 21.4 µM) | Activity [5]: inactive

CC(C)CN(CC(C)C)SSN(CC(C)C)CC(C)C
MIC [1]: 16 µg/mL (≈ 49.9 µM) | Activity [2]: inactive | MIC [3]: 1 µg/mL (≈ 3.12 µM) | MIC [4]: 16 µg/mL (≈ 49.9 µM) | Activity [5]: inactive

C[C@H](c1ccccc1)N(Cc1ccccc1)SSN(Cc1ccccc1)[C@H](C)c1ccccc1
MIC [1]: 16 µg/mL (≈ 33 µM) | Activity [2]: inactive | MIC [3]: 16 µg/mL (≈ 33 µM) | MIC [4]: 64 µg/mL (≈ 132 µM) | Activity [5]: inactive

CCCOSSOCCC
MIC [1]: 32 µg/mL (≈ 176 µM) | Activity [2]: inactive | MIC [3]: 16 µg/mL (≈ 87.8 µM) | MIC [4]: 32 µg/mL (≈ 176 µM) | Activity [5]: inactive

CCCCOSSOCCCC
MIC [1]: 0.25 µg/mL (≈ 1.19 µM) | Activity [2]: inactive | MIC [3]: 4 µg/mL (≈ 19 µM) | MIC [4]: 8 µg/mL (≈ 38 µM) | Activity [5]: inactive

O=C(O)c1cn(C2CC2)c2cc(N3CCNCC3)c(F)cc2c1=O [CIPROFLOXACIN]
MIC [3]: 0.125 µg/mL (≈ 0.377 µM)

c1ccc(OSSOc2ccccc2)cc1
MIC [1]: 2 µg/mL (≈ 7.99 µM) | Activity [2]: inactive | MIC [3]: 1 µg/mL (≈ 3.99 µM) | MIC [4]: 2 µg/mL (≈ 7.99 µM) | Activity [5]: inactive

CC(C)[C@@H]1CC[C@@H](C)C[C@H]1OSSO[C@@H]1C[C@H](C)CC[C@H]1C(C)C
MIC [1]: 8 µg/mL (≈ 21.4 µM) | Activity [2]: inactive | MIC [3]: 4 µg/mL (≈ 10.7 µM) | MIC [4]: 16 µg/mL (≈ 42.7 µM) | Activity [5]: inactive
